Experimental data pooled from the literature.
Each line is one published result; the experiments were not run side by side.
Cell line: PC-3
Observed: cell growth or viability

COc1cc(C(=O)c2nc(-c3cccc4c3CC(=O)N4)c[nH]2)cc(OC)c1OC
IC50 (MTS; 72 h): 0.0186 µM

NS(=O)(=O)c1ccc(-n2nc(C(=O)NN=Cc3ccccc3O)cc2-c2ccccc2)cc1
IC50 (fluorescence; 48 h): 18 µM

O=C1/C(=C/c2ccc3ccccc3c2O)NC(=S)N1c1ccccc1
IC50 (MTT): 6.04 mg/L

CC1(P2(=O)CCCCC2)CCCCC1
IC50 (MTT; 72 h): > 100 µM

COc1cc(C(=O)c2nc(-c3cccc4[nH]cnc34)c[nH]2)cc(OC)c1OC
IC50 (MTS; 72 h): 0.0158 µM

CC(=O)O[C@H]1[C@H](OC(C)=O)[C@@H](Nc2cc3cccnc3c3ncccc23)OC[C@@H]1OC(C)=O
IC50 (MTT; 48 h, dark): 1.4 µM

CC(=O)O[C@H]1C(=O)[C@@]2(C)[C@H]([C@H](OC(=O)c3ccccc3)[C@]3(O)C[C@H](OC(=O)[C@H](O)[C@@H](NC(=O)c4ccccc4)c4ccccc4)C(C)=C1C3(C)C)[C@]1(OC(C)=O)CO[C@@H]1C[C@@H]2O
IC50 (MTS; 72 h): 0.0004 µM

COc1cccc2c1C(=O)c1c(O)c3c(c(O)c1C2=O)C[C@@](O)(C(=O)CO)C[C@@H]3O[C@H]1C[C@H](N)[C@H](O)[C@H](C)O1
IC50 (MTT; 72 h): 0.3 µM

CN(C)c1cccc2c(S(=O)(=O)NCCCCN=C=S)cccc12
IC50 (MTT; 24 h): 16.8 µM

NS(=O)(=O)c1ccc(-n2nc(C(=O)NN3C(=O)c4ccccc4C3=O)cc2-c2ccccc2)cc1
IC50 (fluorescence; 48 h): 54.4 µM

COc1cc(C(=O)c2nc(-c3ccncc3)c[nH]2)cc(OC)c1OC
IC50 (MTS; 72 h): > 1 µM

NS(=O)(=O)c1ccc(-n2nc(C(=O)NN3C(=O)CCC3=O)cc2-c2ccccc2)cc1
IC50 (fluorescence; 48 h): 36.2 µM

COc1cc(C(=O)c2nc(-c3cccc4c3CCN4)c[nH]2)cc(OC)c1OC
IC50 (MTS; 72 h): 0.022 µM

COc1ccc(C=NNC(=O)c2cc(-c3ccccc3)n(-c3ccc(S(N)(=O)=O)cc3)n2)cc1OC
IC50 (fluorescence; 48 h): 27.1 µM

COc1cc(C(=O)c2nc(-c3cccc4[nH]nnc34)c[nH]2)cc(OC)c1OC
IC50 (MTS; 72 h): 0.0203 µM

CC(=NNC(=O)c1cc(-c2ccccc2)n(-c2ccc(S(N)(=O)=O)cc2)n1)c1ccc(Br)cc1
IC50 (fluorescence; 48 h): 48 µM

CC1(P2(=O)CCCCC2)C=CCC=C1
IC50 (MTT; 72 h): > 100 µM

NS(=O)(=O)c1ccc(-n2nc(C(=O)NN=Cc3cccnc3)cc2-c2ccccc2)cc1
IC50 (fluorescence; 48 h): 38.6 µM

O=c1[nH]cc(F)c(=O)[nH]1
IC50 (MTT; 72 h): > 360 µM
